# Assay outcomes deposited in PubChem BioAssay by The Scripps Research Institute Molecular Screening Center.
# M5 ag = human M5 muscarinic receptor agonists, primary screen, CHO-K1 cells, Fluo-8 calcium fluorescence; CHO-K1 hM5 cells; 0% DMSO wells, 100% maximal acetylcholine response; 360,000 compounds, 0.19% hits; activation, % at 3 µM; Muscarinic acetylcholine receptor M5 (Homo sapiens), P08912;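 active = activation above the run's mean over test compounds plus 3 SD, cut at about 23% in these data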;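 also: signal is peak over basal fluorescence ratio across the kinetic read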
# Target sequence (P08912 whole entry, looked up): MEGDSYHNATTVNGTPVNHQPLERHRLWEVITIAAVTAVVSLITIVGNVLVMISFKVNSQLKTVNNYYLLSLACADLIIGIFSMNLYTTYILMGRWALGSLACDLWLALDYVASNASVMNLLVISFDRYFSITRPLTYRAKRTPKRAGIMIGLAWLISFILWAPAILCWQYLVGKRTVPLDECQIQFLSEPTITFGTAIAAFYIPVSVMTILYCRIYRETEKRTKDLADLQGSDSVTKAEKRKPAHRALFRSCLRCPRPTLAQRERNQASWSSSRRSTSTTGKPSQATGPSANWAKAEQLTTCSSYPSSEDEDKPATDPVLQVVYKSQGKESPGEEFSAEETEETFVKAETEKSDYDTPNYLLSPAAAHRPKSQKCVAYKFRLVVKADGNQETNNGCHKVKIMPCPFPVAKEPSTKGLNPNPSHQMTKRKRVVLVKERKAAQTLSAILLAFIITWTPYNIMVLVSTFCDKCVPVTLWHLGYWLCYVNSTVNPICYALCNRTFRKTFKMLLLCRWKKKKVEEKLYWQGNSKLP
# M4 ag = human M4 muscarinic receptor agonists, primary screen, CHO-K1 cells, Fluo-8 calcium fluorescence; Muscarinic acetylcholine receptor M4 (Homo sapiens), P08173; CHO-K1 hM4/Gqi5; vehicle 0%, full acetylcholine response 100%; activation, % at 3 µM; 360,000 compounds, 0.14% hits; AID 624127, 2012;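 active = activation above the run mean over all test wells plus 3 SD, cut at about 32% in these data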;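 also: peak over basal fluorescence ratio per well then scaled between controls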
# M5 antag = human M5 muscarinic receptor antagonists, primary screen, CHO cells, Fluo-8 calcium fluorescence. 360,000 compounds, 0.59% hits. AID 624040, 2012. inhibition, % at 3 µM. CHO-hM5 cells, ACh EC80;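 active = inhibition above a per-plate cutoff, the mean of that plate's test compounds plus 3 SD, cut at about 27% in these data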
# CHRM5 PAM = human M5 muscarinic receptor positive allosteric modulators, primary screen, CHO-K1 cells, Fluo-8 calcium fluorescence; Muscarinic acetylcholine receptor M5 (Homo sapiens), P08912; activation, % at 3 µM; 360,000 compounds, 0.3% hits; AID 624038, 2012; CHO-K1 hM5, ACh EC20 PAM; 0% = ACh EC20, 100% = ACh EC100;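 active = activation above the run cutoff, the mean activation of all test compounds plus 3 SD, cut at about 18% in these data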
#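 Measured by: Fluo-8 calcium fluorescence; material: human M5 receptor in CHO-K1 cells; schedule: Post-acetylcholine fluorescence recording 140 s; benchmarks: low control EC20 acetylcholine (0%), high control EC100 acetylcholine (100%); read-out: Max/basal fluorescence ratio as % of EC20–EC100 ACh window; compound: single dose, 3 µM nominal final test concentration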
# CHRM4 PAM = human M4 muscarinic receptor positive allosteric modulators, primary screen, CHO-K1 cells, Fluo-8 calcium fluorescence. CHO-K1 hM4/Gqi5, ACh EC20; 0% = ACh EC20, 100% = maximal ACh. activation, % at 3 µM. 360,000 compounds, 0.4% hits. Muscarinic acetylcholine receptor M4 (Homo sapiens), P08173. AID 624126, 2012;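 active = activation above its plate's cutoff, the mean activation of sample wells plus 3 SD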
# CHRM4 antagonist = human M4 muscarinic receptor antagonists, primary screen, CHO cells, Fluo-8 calcium fluorescence; 360,000 compounds, 0.73% hits; CHO-hM4 cells, ACh EC80; inhibition, % at 3 µM; Muscarinic acetylcholine receptor M4 (Homo sapiens), P08173;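 active = inhibition above its plate's cutoff, the mean inhibition of sample wells plus 3 SD, cut at about 27% in these data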
# Numbers stand for hits; 0 = inactive. Most compounds without a hit are left out; they make up all but 1.8% or so of the library.
SMILES,M5 ag,M4 ag,M5 antag,CHRM5 PAM,CHRM4 PAM,CHRM4 antagonist
CC(C)(C)c1c(Cl)c(O)c(-c2ccccc2)c(=O)n1-c1ccccc1,0,0,0,0,0,0
CC(C)C(=O)Nc1cccc(C(=O)N2CCCCC2C)c1 (configuration not stated),0,0,0,21,0,0
COc1ccc(NS(=O)(=O)c2ccc(C(=O)N(C)Cc3cccs3)cc2)cc1,26,0,0,0,0,0
CC[C@H](C)[C@H](NC(N)=O)C(=O)Nc1ccc(S(=O)(=O)NC(C)C)cc1,0,0,0,0,0,30
CCN1CCN(c2ccc(NC(=O)COc3ccccc3Cl)cc2)CC1,0,0,0,0,0,0
CC(CNC(=O)c1ccc(OC2CCN(Cc3ccccn3)CC2)cc1)Oc1cccnc1 (configuration not stated),0,0,0,0,0,0
CC(C)(O)C#Cc1ccc(CN2CCN(C3CCCC3)C(CCO)C2)cc1 (configuration not stated),0,0,0,0,0,28
Cc1cc(C)cc(OCC(=O)Nc2ccc(N3CCN(C(=O)c4ccco4)CC3)cc2)c1,0,0,0,0,0,32
COc1cc(Cl)ccc1OCc1cc(C(=O)N2CCCCCC2)no1,0,0,0,0,0,0
CNC(=S)N/N=C(\C)c1ccc(C)c(C)c1,0,0,0,0,0,27
CCN(Cc1cc2cc(C)ccc2[nH]c1=O)C(=O)c1cccc([N+](=O)[O-])c1,0,0,0,0,0,0
CCCc1cc(=O)n2[nH]c(NCc3c(Cl)cccc3Cl)nc2n1,0,0,0,0,0,0
Cc1nnc(NCC=Cc2ccccc2)s1,0,0,0,0,0,0
O=C(OCc1ccccc1)N1CCC2CC1c1cc(N3CCN(S(=O)(=O)c4cccc5ccccc45)CC3)ccc12 (configuration not stated),0,0,0,0,0,0
COCc1nc2sc3c(c2c(=O)[nH]1)CCCC3,0,0,0,0,0,0
CC(C)(C)C(=O)/C=c1\s/c(=C\c2ccc(-c3ccc([N+](=O)[O-])cc3)o2)c(=O)n1CC(=O)NC(N)=O,0,0,32.5,0,0,0
CCN1CCN(c2ccc(S(=O)(=O)N3CCOCC3)cc2NC(=O)CCOc2ccccc2)CC1,0,0,29,0,0,0
CC1(C(=O)OCC(=O)Nc2ccc(C(N)=O)cc2)CC1(Cl)Cl (configuration not stated),0,0,0,0,0,0
COc1ccc(/C=N/NC(=O)CNC(=O)c2ccncc2)cc1,0,0,0,0,0,0
COc1ccc(NS(=O)(=O)c2ccc(C(=O)N3CCCCCC3)cc2)cc1,24,0,0,0,0,0
COCCNC(=O)C1(C)CCCN(C(=O)c2ccc(F)c(Cl)c2)C1 (configuration not stated),0,0,0,0,0,0
CN(CC(=O)N1CCN(c2ccccc2)CC1)C1CCCc2ccccc21 (configuration not stated),0,0,0,0,0,0
Nc1nc(Nc2ccccc2F)nc(NCc2ccccc2)c1[N+](=O)[O-],0,0,0,19.1,0,0
CCN1/C(=C2\C(=O)N(c3ccccc3)N=C2C)C=Cc2cc(C)ccc21,38.7,0,0,0,0,0
c1ccc(CN2CCN(C(c3ccccc3)c3ccccc3)CC2)cc1,0,0,0,0,0,0
SMILES,M5 ag,M4 ag,M5 antag,CHRM5 PAM,CHRM4 PAM,CHRM4 antagonist
O=C(Nc1ccccc1C(=O)O)c1ccc(Br)o1,0,0,0,0,0,0
CC(C)(O)C#Cc1ccc(CN2CCN(C3CCCCC3)C(CCO)C2)cc1 (configuration not stated),0,0,0,0,0,0
O=C(Nc1ccc([N+](=O)[O-])cc1)Nc1nc(-c2ccc(Cl)s2)cs1,0,0,31,0,0,0
C[C@]12CCC(=O)C=C1CCC1C2CC[C@@]2(C)C1CCC21OCCO1 (some centres not stated),0,0,0,0,0,0
Cc1sc2nc(CN3CCCC3)nc(N3CCC(C(N)=O)CC3)c2c1C,0,0,0,0,31,0
COc1ccc2c(c1)C(O)C(CO)C(C(=O)O)C2 (configuration not stated),0,0,0,0,0,0
O=C(COc1ccc(C(=O)c2ccccc2)cc1)Nc1cccnc1,0,0,31,0,0,0
OCCC1CN(Cc2ccc(Oc3ncccn3)cc2)CCN1Cc1ccc(F)c(F)c1 (configuration not stated),0,0,0,0,0,0
CC(O)[C@@H](NC(=O)C1CCC(CNC(=O)[C@H](Cc2ccccc2)NC(=O)OC(C)(C)C)CC1)C(=O)O (some centres not stated),0,0,0,0,16.3,0
COc1cc(Cl)c(C)cc1NC(=O)CCCn1c(=O)oc2ccccc21,0,0,0,0,30,0
O=C(Nc1cccnc1Cl)C1CCCN(c2ncnc3c2nc2n3CCCCC2)C1 (configuration not stated),0,0,0,0,17.7,0
Cc1nc2ccccc2nc(C)c1=NOCc1cccc(F)c1,0,0,0,0,0,0
CCC(=O)c1ccccc1OCCCCn1cncn1,0,0,0,0,0,0
COC(=O)c1ccc(NC(=S)NCCc2cccc(C)c2)cc1,0,0,28,0,0,0
CCCCCCCCCC[N+](C)(C)CC/C=C1/c2ccccc2Sc2ccc(Cl)cc21,0,0,60.0,0,0,41.0
CCN1CCN(CC(=O)Nc2ccc(C(C)=O)cc2)CC1,0,0,0,0,0,0
CCSCc1nnc(SCC(=O)Nc2ccc(F)cc2)n1CC,0,0,0,0,0,0
CCN(CC)S(=O)(=O)c1ccc(N2CCN(c3ccccc3OC)CC2)c(N)c1,0,0,29.8,0,0,0
CCOC(=O)C1(Cc2cccc(Cl)c2)CCCN(C(=O)c2cccc(C)n2)C1 (configuration not stated),0,0,0,0,0,0
